Assay results taken from PMC10077566 (ACS Omega, 2023).

Tests used:
[1] = tested on: U-87-MG spheroids; assay: Calcein-AM spheroid viability assay; format: cell-based, human; conditions: 10 μM, 24 h; six-day old spheroids, 10000 cells/well
Procedure, shortened: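 Six-day-old U-87-MG spheroids seeded at 10000 cells/well in U-bottom low-attachment 24-well plates from monolayers grown to 70% confluence, in serum-free B27 neuronal basal medium or FBS-supplemented EMEM, with medium changed every 3 days. Exposed to the test compound at 10 μM for 24 h, moved to a fresh plate, washed three times with assay buffer, then stained with 3 μM Calcein-AM for 1 h at 37 °C. Imaged by fluorescence.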

[2] = tested on: U-87-MG cells; assay: Annexin V FITC-propidium iodide apoptosis assay, FACS; format: cell-based, human; conditions: Annexin V FITC/PI quadrant
[3] = tested on: primary mouse neurons; assay: MTT cytotoxicity / cell viability, noncancer cells; format: cell-based; conditions: 24 h, n = 3
Procedure, shortened: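 Primary mouse neurons were grown in serum-free DMEM/F12-based neural medium with L-glutamine, HEPES, penicillin/streptomycin and supplement. They were plated at 1×10^4 cells/well and allowed to spread for 24 h at 37 °C, 5% CO2, then treated with the test compound at 2 or 10 μM for 24 h. MTT was added for 4 h, then solubilizing solution for 4 h. Absorbance was read at 560 and 590 nm. Runs were in triplicate, with Student's t tests.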

[4] = target: FABP3 (U-87-MG cells) (Homo sapiens, UniProt P05413); assay: FABP3-mediated internalization, antibody labeling and FACS; format: cell-based; conditions: serum-free, 10 μM, FACS, Coralite 594-conjugated FABP3 antibody
Chain of FABP3 (U-87-MG cells) (P05413 whole entry): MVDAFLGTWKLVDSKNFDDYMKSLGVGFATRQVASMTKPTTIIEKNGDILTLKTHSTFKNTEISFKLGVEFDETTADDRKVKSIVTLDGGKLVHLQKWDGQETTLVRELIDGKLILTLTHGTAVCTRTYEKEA
Procedure, shortened: (§1)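 Cells were kept in serum-free neuronal basal medium with B27 and seeded at 1×10^4 cells/well in 6-well plates, then left to spread for 4 h at 37 °C, 5% CO2. They were incubated with Coralite 594-conjugated anti-FABP3 mouse antibody, then with the test compound (10 μM) for 24 h. Cells were trypsinized, pelleted at […] for 5 min, resuspended in FACS buffer and filtered. Flow cytometry used 582 nm excitation.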

[5] = target: FABP3 (U-138-MG cells) (Homo sapiens, UniProt P05413); assay: as above; format: cell-based; conditions: serum-free, 10 μM, FACS, Coralite 594-conjugated FABP3 antibody
Chain of FABP3 (U-138-MG cells) (P05413 whole entry): as above
Procedure, shortened: as §1

Row | Compound | spheroid viability, Calcein-AM fluorescence [1] | necrotic cells ([2]; 2 μM) [%] | necrotic cells ([2]; 10 μM) [%] | cell viability ([3]; 2 μM) [%] | cell viability ([3]; 10 μM) [%] | FABP3-mediated internalization [4] | FABP3-mediated internalization [5]
1 | COc1cccc2c1C(=O)c1c(O)c3c(c(O)c1C2=O)C[C@@](O)(C(=O)CO)C[C@@H]3O[C@H]1C[C@H](N)[C@H](O)[C@H](C)O1 [DOX, doxorubicin] | scattered viable cells were seen throughout the spheroid | 7.2 | 24 | 49.3 | 27.2 | – | –
2 | ACGLSGLCVAK [A-COOP-K] | – | – | – | – | – | did not show internalization | did not show internalization
